ChEMBL document CHEMBL2176984, “Target Selectivity of FimH Antagonists” (J Med Chem, 2012)

Assays:
[1] = target: T1, C-type lectin domain family 4 member C (Homo sapiens) (UniProt Q8WTT0); experiment: Displacement of biotinylated-TM PAA from human DLEC at 50 mM after 3 hrs by colorimetry
T1 sequence (whole entry): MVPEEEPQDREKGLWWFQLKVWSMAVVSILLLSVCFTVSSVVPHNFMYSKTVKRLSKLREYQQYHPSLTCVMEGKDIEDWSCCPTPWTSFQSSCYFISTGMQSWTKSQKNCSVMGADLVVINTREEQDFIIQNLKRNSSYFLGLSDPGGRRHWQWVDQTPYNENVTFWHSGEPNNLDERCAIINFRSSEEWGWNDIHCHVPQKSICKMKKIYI
How it was run: (§1)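 α-D-mannose served as the positive control at 50 mM final, mixed with streptavidin-HRP-TM-PAA and applied to lectin-coated wells. Wells were coated overnight at 4 °C in HEPES/NaCl/10 mM CaCl2 at pH 7.4 and blocked with BSA. Incubation was 3 h at 25 °C, followed by four washes and ABTS development for 4 min, stopped with oxalic acid, OD 415 nm. Binding is expressed as % of the antagonist-free signal after subtracting the polymer-free background.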

[2] = target: C-type lectin domain family 4 member K (Homo sapiens, UniProt Q9UJ71); experiment: Displacement of biotinylated-TM PAA from human langerin at 50 mM after 3 hrs by colorimetry; how it was run: as §1
Chain of C-type lectin domain family 4 member K (Q9UJ71 whole entry, the tested form may be a part): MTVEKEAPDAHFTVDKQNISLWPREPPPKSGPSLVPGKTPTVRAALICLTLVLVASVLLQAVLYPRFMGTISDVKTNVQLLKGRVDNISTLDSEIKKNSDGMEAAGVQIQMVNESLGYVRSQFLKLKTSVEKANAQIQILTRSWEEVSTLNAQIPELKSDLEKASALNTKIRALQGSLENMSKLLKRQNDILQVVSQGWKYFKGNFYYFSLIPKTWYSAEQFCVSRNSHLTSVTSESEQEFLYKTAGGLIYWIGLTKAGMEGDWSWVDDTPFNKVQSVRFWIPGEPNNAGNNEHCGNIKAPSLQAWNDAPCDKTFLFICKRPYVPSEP

Escherichia coli = experiment: Displacement of biotinylated-TM PAA from Escherichia coli FimH expressed in Escherichia coli HM125 at 50 mM after 3 hrs by colorimetry; how it was run: as §1
[3] = target: T2, CD209 antigen (Homo sapiens) (UniProt Q9NNX6); experiment: Displacement of biotinylated-TM PAA from human DC-SIGN at 50 mM after 3 hrs by colorimetry; how it was run: as §1
T2 sequence (whole entry): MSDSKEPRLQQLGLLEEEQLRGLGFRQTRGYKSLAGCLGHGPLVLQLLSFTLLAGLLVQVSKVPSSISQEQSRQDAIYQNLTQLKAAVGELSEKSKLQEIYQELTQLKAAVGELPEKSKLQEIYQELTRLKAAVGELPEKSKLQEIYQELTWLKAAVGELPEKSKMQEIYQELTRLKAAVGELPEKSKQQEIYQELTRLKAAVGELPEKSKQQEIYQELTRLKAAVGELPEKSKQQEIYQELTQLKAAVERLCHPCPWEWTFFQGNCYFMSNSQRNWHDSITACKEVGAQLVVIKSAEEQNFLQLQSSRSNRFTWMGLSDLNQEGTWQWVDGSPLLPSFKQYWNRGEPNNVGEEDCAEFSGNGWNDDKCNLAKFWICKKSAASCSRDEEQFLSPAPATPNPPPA

[4] = target: Mannose-binding protein C (Homo sapiens) (UniProt P11226); experiment: Displacement of biotinylated-TM PAA from human MBP at 50 mM after 3 hrs by colorimetry; how it was run: as §1
Chain of Mannose-binding protein C (Homo sapiens) (P11226 whole entry, the tested form may be a part): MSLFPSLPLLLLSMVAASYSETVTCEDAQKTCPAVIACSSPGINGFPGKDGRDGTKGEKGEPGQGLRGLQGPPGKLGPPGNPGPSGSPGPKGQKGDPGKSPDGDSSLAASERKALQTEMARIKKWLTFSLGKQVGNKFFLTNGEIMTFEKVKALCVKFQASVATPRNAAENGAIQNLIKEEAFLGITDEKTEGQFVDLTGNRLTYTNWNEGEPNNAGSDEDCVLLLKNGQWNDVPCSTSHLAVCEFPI

[5] = target: T3, C-type lectin domain family 4 member M (Homo sapiens) (UniProt Q9H2X3); experiment: Displacement of biotinylated-TM PAA from human DC-SIGNR at 50 mM after 3 hrs by colorimetry; how it was run: as §1
T3 sequence (whole entry): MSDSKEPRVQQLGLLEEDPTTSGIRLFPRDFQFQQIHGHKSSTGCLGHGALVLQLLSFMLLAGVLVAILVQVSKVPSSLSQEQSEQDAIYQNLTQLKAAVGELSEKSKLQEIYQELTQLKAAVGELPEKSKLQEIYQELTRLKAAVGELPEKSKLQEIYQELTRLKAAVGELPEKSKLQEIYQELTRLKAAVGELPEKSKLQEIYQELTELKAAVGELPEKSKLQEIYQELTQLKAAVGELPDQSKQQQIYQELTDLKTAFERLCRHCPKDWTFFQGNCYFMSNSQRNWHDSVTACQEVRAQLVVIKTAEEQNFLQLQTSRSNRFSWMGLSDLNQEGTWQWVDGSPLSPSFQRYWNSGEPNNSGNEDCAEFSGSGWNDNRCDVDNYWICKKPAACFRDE

[6] = target: T4, Macrophage mannose receptor 1 (Homo sapiens) (UniProt P22897); experiment: Displacement of biotinylated-TM PAA from human MMR at 50 mM after 3 hrs by colorimetry; how it was run: as §1
T4 sequence (whole entry): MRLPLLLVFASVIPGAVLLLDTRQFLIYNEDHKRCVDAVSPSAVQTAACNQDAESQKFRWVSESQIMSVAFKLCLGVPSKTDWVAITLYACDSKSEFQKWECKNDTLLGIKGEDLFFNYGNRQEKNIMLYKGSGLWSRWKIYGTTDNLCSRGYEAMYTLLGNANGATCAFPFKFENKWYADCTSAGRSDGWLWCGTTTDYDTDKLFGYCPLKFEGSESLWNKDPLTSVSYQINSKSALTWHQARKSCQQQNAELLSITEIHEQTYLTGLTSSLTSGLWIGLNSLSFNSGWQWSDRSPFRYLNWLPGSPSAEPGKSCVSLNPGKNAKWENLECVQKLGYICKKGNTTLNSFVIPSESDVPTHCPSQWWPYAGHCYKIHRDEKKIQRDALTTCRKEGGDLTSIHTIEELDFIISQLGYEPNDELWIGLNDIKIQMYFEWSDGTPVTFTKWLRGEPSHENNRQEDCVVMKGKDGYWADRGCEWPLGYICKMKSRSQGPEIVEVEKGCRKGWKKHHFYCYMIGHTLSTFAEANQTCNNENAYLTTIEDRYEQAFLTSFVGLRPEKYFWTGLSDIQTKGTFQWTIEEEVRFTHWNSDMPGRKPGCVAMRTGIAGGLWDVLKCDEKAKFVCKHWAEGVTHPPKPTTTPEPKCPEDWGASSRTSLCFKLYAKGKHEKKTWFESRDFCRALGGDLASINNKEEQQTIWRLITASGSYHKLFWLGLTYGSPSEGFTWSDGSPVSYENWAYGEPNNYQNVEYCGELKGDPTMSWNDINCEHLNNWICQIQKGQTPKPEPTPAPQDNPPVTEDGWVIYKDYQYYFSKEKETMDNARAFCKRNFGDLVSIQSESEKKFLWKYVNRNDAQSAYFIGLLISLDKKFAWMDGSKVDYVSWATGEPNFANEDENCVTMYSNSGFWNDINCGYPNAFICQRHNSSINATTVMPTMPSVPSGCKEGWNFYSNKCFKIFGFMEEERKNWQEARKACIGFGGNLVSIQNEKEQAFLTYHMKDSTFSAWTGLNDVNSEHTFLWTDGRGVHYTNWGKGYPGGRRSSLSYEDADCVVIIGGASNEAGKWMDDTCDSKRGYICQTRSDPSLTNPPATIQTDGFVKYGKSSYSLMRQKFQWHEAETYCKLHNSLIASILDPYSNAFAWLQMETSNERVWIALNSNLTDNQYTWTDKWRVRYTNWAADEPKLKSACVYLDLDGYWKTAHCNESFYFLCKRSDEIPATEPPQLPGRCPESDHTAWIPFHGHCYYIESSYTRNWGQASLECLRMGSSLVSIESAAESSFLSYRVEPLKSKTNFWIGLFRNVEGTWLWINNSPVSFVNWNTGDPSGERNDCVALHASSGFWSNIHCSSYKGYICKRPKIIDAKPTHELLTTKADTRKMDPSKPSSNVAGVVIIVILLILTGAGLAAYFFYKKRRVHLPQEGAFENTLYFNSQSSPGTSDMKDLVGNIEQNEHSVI

[7] = target: T5, Pulmonary surfactant-associated protein D (Homo sapiens) (UniProt P35247); experiment: Displacement of biotinylated-TM PAA from human SP-D at 50 mM after 3 hrs by colorimetry; how it was run: as §1
T5 sequence (whole entry): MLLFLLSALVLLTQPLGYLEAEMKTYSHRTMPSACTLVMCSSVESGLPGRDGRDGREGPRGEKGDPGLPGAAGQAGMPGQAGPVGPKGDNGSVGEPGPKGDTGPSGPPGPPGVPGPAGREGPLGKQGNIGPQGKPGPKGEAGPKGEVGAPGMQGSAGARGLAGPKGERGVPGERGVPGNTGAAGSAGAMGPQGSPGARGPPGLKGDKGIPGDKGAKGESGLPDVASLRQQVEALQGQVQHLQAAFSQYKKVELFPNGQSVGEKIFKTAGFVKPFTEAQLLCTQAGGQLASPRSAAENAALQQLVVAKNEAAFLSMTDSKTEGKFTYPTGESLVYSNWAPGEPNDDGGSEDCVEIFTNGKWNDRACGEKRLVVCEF

[8] = target: T6, C-type lectin domain family 6 member A (Homo sapiens) (UniProt Q6EIG7); experiment: Displacement of biotinylated-TM PAA from human Dectin-2 at 50 mM after 3 hrs by colorimetry; how it was run: as §1
T6 sequence (whole entry): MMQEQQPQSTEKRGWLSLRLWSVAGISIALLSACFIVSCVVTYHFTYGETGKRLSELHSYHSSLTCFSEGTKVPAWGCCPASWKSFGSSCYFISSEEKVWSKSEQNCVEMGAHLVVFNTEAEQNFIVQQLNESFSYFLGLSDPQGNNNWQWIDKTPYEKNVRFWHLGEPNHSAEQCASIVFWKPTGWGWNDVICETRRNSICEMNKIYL

Measured: inhibition

OC[C@H]1OC(O)[C@@H](O)[C@@H](O)[C@@H]1O (some centres undefined)
> 90%: all assays above
